In general, Ki refers to the dissociation constant of the complex between target and ligand, obtained from inhibition or displacement. As a reminder, the bioavailability is the share of a dose that reaches the circulation, judged against a reference dose that is usually intravenous. What is called IC50 is the point on the concentration scale where inhibition reaches its midpoint. Usually ED50 stands for the midpoint of the dose-response relation.

For series [1], the system named is RFL-6. As to the kind of experiment: Ratio of inhibitory constant against phosphodiesterase 1 and phosphodiesterase 5 in rat fetal lung fibroblast (RFL-6) cells. Format: cell-based.
The subject of series [2] is RFL-6. As to the kind of experiment: Ratio of inhibitory constant against rod phosphodiesterase 6 and phosphodiesterase 5 in rat fetal lung fibroblast (RFL-6) cells. Format: cell-based.
For series [3], the system named is RFL-6. As to the kind of experiment: Ratio of inhibitory constant against phosphodiesterase 4 and phosphodiesterase 5 in rat fetal lung fibroblast (RFL-6) cells. Format: cell-based.
The target of series [4] is T1, cGMP-specific 3',5'-cyclic phosphodiesterase (Rattus norvegicus, UniProt O54735). Kind of series: Inhibition of phosphodiesterase 5 in rat fetal lung fibroblast (RFL-6) cells. Format: cell-based.
Series [5] relates to RFL-6. As to the kind of experiment: Ratio of inhibitory constant against cone phosphodiesterase 6 and phosphodiesterase 5 in rat fetal lung fibroblast (RFL-6) cells. Format: cell-based.
Series [6] relates to RFL-6. As to the kind of experiment: Ratio of inhibitory constant against phosphodiesterase 2 and phosphodiesterase 5 in rat fetal lung fibroblast (RFL-6) cells. The class given is cell-based.
The subject of series [7] is RFL-6. As to the kind of experiment: Ratio of inhibitory constant against phosphodiesterase 3 and phosphodiesterase 5 in rat fetal lung fibroblast (RFL-6) cells. The class given is cell-based.
The subject of series [8] is RFL-6. As to the kind of experiment: Ratio of binding affinity towards phosphodiesterase 4 and phosphodiesterase 5 in rat fetal lung fibroblast (RFL-6) cells. The class given is cell-based.
Series [9] can be described thus: (§1) Oral bioavailability in rat. Format: ADME, organism-based. The following applies: in vivo. The procedure, abridged:
(§2)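 Male Sprague-Dawley rats, male beagle dogs and male rhesus monkeys, three per group. The oral arm received 30 mg/kg in 0.5% methylcellulose; the iv arm received 3.0 mg/kg in 20% HPBCD. Blood was drawn at 0, 0.5, 1, 2, 4, 6 and 24 h, and plasma drug was quantified by LC/MS. Bioavailability is reported as value and standard deviation.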

The nature of series [10]: as §1. The following applies: in vivo. Format: ADME, organism-based. The procedure, abridged: as §2
The source holds these as a separate data set.

Series [11] addresses cGMP-specific 3',5'-cyclic phosphodiesterase (Rattus norvegicus) (UniProt O54735). The following applies: RFL-6.
Series [12] concerns the target T1, cGMP-specific 3',5'-cyclic phosphodiesterase. As to the kind of experiment: Inhibitory concentration against phosphodiesterase 5 in rat fetal lung fibroblast (RFL-6) cells. The class given is cell-based.
Series [13] addresses cGMP-specific 3',5'-cyclic phosphodiesterase (Rattus norvegicus) (UniProt O54735). As to the kind of experiment: pKa value for phosphodiesterase 5 in rat fetal lung fibroblast (RFL-6) cells. The class given is functional, cell-based.
For a further series, the system named is Canis familiaris. Kind of series: Effect on intracavernosal pressure after i.v. administration in electrically stimulated dogs. Format: functional. The following applies: Canis lupus familiaris, iv.
Series [14] is described as follows: Oral bioavailability in monkey was determined. Format: ADME, organism-based. The following applies: cercopithecidae, in vivo. The procedure, abridged:
as §2

The nature of series [15]: Oral bioavailability in dog. Format: ADME, organism-based, Canis lupus familiaris. The following applies: in vivo. The procedure, abridged:
as §2

As to `Oc1c2c(nc3ccccc13)C(c1ccc3c(c1)CCO3)N(c1ccc(-c3cncn3Cc3ccccc3)cn1)C2` (stereo unspecified), the Selectivity is greater than 15000 in the series with RFL-6 [1]; 57.6 in the series on RFL-6 [2]; greater than 2500 in the series with RFL-6 [3]; 68.9 with RFL-6 [5]; greater than 15000 in the series with RFL-6 [6]; 4560 in the series with RFL-6 [7]. For the same molecule, the inhibition constant Ki in [4] is 0.17 nM.

For the molecule `Cn1cncc1-c1ccc(N2Cc3c(nc4ccccc4c3O)C2c2ccc3c(c2)CCO3)nc1` (stereo unspecified), the Selectivity with RFL-6 [1] is greater than 15000; in the series on RFL-6 [2], 2.6; in the series with RFL-6 [8] it was greater than 2500; with RFL-6 [5] it was 10.3; in the series with RFL-6 [6] it was greater than 15000; with RFL-6 [7], greater than 15000. The inhibition constant (Ki) in [4] is 0.33 nM.

As to `Oc1c2c(nc3ccccc13)C(c1ccc3c(c1)CCO3)N(c1ncc(-c3ccncc3)cn1)C2` (stereo unspecified), the Selectivity was greater than 15000 in the series on RFL-6 [1]; 10.5 with RFL-6 [2]; greater than 2500 in the series with RFL-6 [3]; 12.1 with RFL-6 [5]; greater than 15000 in the series with RFL-6 [6]; greater than 15000 with RFL-6 [7]. Moreover, in series [4], the affinity, expressed as Ki, was 0.22 nM.

Consider `O=c1c2c([nH]c3ccccc13)C(c1ccc3c(c1)CCO3)N(c1ccccn1)C2` (stereo unspecified), for which the bioavailability in series [9] and in series [10] was 38% each time. In series [4], this molecule had an inhibition constant (Ki) of 0.65 nM.

In the case of `Oc1c2c(nc3ccccc13)C(c1ccc3c(c1)CCO3)N(c1ccc(-c3ccccn3)nc1)C2` (stereo unspecified), the Selectivity is greater than 15000 in the series with RFL-6 [1], greater than 2500 in the series with RFL-6 [3], greater than 15000 in the series on RFL-6 [6] and greater than 15000 in the series with RFL-6 [7]. For the same molecule, in series [4], the Ki turned out to be 6.43 nM.

With `Oc1c2c(nc3ccccc13)C(c1ccc3c(c1)CCO3)N(c1ncc(-c3ccccn3)cn1)C2` (stereo unspecified), the Selectivity in the series with RFL-6 [1], in the series on RFL-6 [6] and in the series with RFL-6 [7] was greater than 15000 throughout. This molecule also came in with a Pka in [11] of 9.24. The molecule further had a bioavailability in series [10] of 31.3%.

`Oc1c2c(nc3ccccc13)C(c1ccc3c(c1)CCO3)N(c1ccc(-c3ccccn3)cn1)C2` (stereo unspecified): the Selectivity was greater than 15000 in the series on RFL-6 [1]; 93 with RFL-6 [2]; greater than 2500 in the series with RFL-6 [3]; 69.2 in the series on RFL-6 [5]; greater than 15000 in the series with RFL-6 [6]; greater than 15000 in the series on RFL-6 [7]. The same molecule showed a Ki in [4] of 0.15 nM. In series [10], this molecule showed a bioavailability of 39%.

With `CN1CC(=O)N2[C@H](c3ccc4c(c3)OCO4)c3[nH]c4ccccc4c3C[C@@H]2C1=O`, the Selectivity is greater than 2000 with RFL-6 [1]; greater than 2000 in the series on RFL-6 [3]; 1000 in the series on RFL-6 [5]; greater than 2000 in the series on RFL-6 [6]; greater than 2000 in the series on RFL-6 [7]. Also, in series [4], the affinity, expressed as Ki, was 5 nM.

For `Oc1c2c(nc3ccccc13)C(c1ccc3c(c1)CCO3)N(c1ccc(-n3ccnc3)cc1)C2` (stereo unspecified), the Selectivity in the series with RFL-6 [1] is greater than 15000; with RFL-6 [2] it was 499; in the series with RFL-6 [3], greater than 2500; in the series with RFL-6 [5], 1840; in the series with RFL-6 [6], greater than 15000; with RFL-6 [7] it was greater than 15000. For the same molecule, the Ki in series [4] came out at 0.51 nM.

As to `Oc1c2c(nc3ccccc13)C(c1ccc3c(c1)OCO3)N(c1ncc(-c3cccnc3)cn1)C2` (stereo unspecified), the Selectivity is greater than 15000 in the series on RFL-6 [1]; 9.3 with RFL-6 [2]; greater than 2500 in the series with RFL-6 [3]; 7.6 in the series on RFL-6 [5]; greater than 15000 in the series with RFL-6 [6]; greater than 15000 with RFL-6 [7]. The molecule further returned a Ki in [4] of 0.29 nM.

As for `Oc1c2c(nc3ccccc13)C(c1ccc3c(c1)CCO3)N(c1ncc(Br)cn1)C2` (stereo unspecified), the Selectivity with RFL-6 [1] is greater than 15000; with RFL-6 [2] it was 35.7; with RFL-6 [3], greater than 2500; with RFL-6 [5], 39.2; in the series with RFL-6 [6], greater than 15000; in the series on RFL-6 [7], greater than 15000. In [12], this molecule registered an IC50 of 1.9 nM.

As for `Oc1c2c(nc3ccccc13)C(c1ccc3c(c1)CCO3)N(c1ccccn1)C2` (stereo unspecified), the Selectivity was greater than 15000 in the series with RFL-6 [1]; 219 in the series on RFL-6 [2]; greater than 2500 in the series with RFL-6 [3]; 237 in the series with RFL-6 [5]; greater than 15000 in the series on RFL-6 [6]; greater than 15000 in the series with RFL-6 [7]. The same molecule yielded a pka in [13] of 5.

`Oc1c2c(nc3ccccc13)C(c1ccc3c(c1)CCO3)N(c1ncc(-c3cccnc3)cn1)C2` (stereo unspecified): the Selectivity with RFL-6 [1] was greater than 15000; in the series with RFL-6 [2], 127; in the series on RFL-6 [3], greater than 2500; in the series on RFL-6 [5], 66.5; in the series on RFL-6 [6] it was greater than 15000; in the series on RFL-6 [7], greater than 15000. The same molecule gave a Ki in series [4] of 0.36 nM.

With `Oc1c2c(nc3ccccc13)C(c1ccc3occc3c1)N(c1ncc(-c3ccccn3)cn1)C2` (stereo unspecified), the Selectivity with RFL-6 [1] was 15000; with RFL-6 [2], 22.6; in the series with RFL-6 [3], 2500; with RFL-6 [5], 22.3; in the series on RFL-6 [6] it was greater than 15000; in the series with RFL-6 [7], greater than 15000. The molecule further showed a Ki in series [4] of 0.19 nM.

For `Oc1c2c(nc3ccccc13)[C@@H](c1ccc3c(c1)CCO3)N(c1ccccn1)C2`, the Selectivity in the series on RFL-6 [1] was greater than 15000; with RFL-6 [2], 173; in the series with RFL-6 [3], greater than 2500; in the series on RFL-6 [5] it was 106; with RFL-6 [6], greater than 15000; in the series with RFL-6 [7], greater than 15000. Moreover, the ED50 with Canis familiaris was 9.85 µg/kg. Further, the figures for the bioavailability in series [14] and in series [15] were 40% and 69%, respectively. Further, the affinity in series [4] corresponds to a Ki of 0.12 nM.

`Cc1ncc(-c2cnc(N3Cc4c(nc5ccccc5c4O)C3c3ccc4c(c3)CCO4)nc2)n1Cc1ccccc1` (stereo unspecified): the Selectivity in the series with RFL-6 [1] was greater than 15000; in the series with RFL-6 [2], 366; in the series on RFL-6 [3], greater than 2500; in the series with RFL-6 [5] it was 359; with RFL-6 [6], greater than 15000; with RFL-6 [7], greater than 15000. The same molecule gave a Ki in series [4] of 0.24 nM.

Take `Oc1c2c(nc3ccccc13)C(c1ccc3c(c1)OCO3)N(c1ccc(-n3ccnc3)cc1)C2` (stereo unspecified): the Selectivity is greater than 15000 with RFL-6 [1]; 20.1 in the series on RFL-6 [2]; greater than 2500 with RFL-6 [3]; 13.2 in the series on RFL-6 [5]; greater than 4870 in the series on RFL-6 [6]; greater than 10300 in the series with RFL-6 [7]. The IC50 in [12] was 1.75 nM.

`Oc1c2c(nc3ccccc13)C(c1ccc3c(c1)CCO3)N(c1ncccn1)C2` (stereo unspecified): the Selectivity in the series with RFL-6 [1] was greater than 15000; in the series with RFL-6 [2], 755; with RFL-6 [3] it was greater than 2500; in the series with RFL-6 [5] it was 310; in the series on RFL-6 [6] it was greater than 15000; with RFL-6 [7], greater than 15000. For the same molecule, the pKa in series [13] turned out to be 4.4. The molecule further showed a bioavailability in series [10] of 12%.

Consider `CCN(CC)CCOc1ccc(-c2cnc(N3Cc4c(nc5ccccc5c4O)C3c3ccc4c(c3)CCO4)nc2)cc1` (stereo unspecified), for which the affinity in series [4], expressed as Ki, was 0.53 nM.

For the molecule `Cc1ncc(-c2cnc(N3Cc4c(nc5ccccc5c4O)C3c3ccc4c(c3)CCO4)nc2)n1C` (stereo unspecified), the Selectivity in the series on RFL-6 [1] was greater than 15000; in the series on RFL-6 [2], 237; in the series with RFL-6 [3], greater than 2500; in the series on RFL-6 [5] it was 219; with RFL-6 [6], greater than 15000; in the series with RFL-6 [7] it was greater than 15000. The molecule also showed a Ki in [4] of 0.24 nM. Moreover, the bioavailability in series [10] turned out to be 0%.

Take `CCCc1nn(C)c2c(=O)[nH]c(-c3cc(S(=O)(=O)N4CCN(C)CC4)ccc3OCC)nc12`: the ED50 with Canis familiaris came out at 5.1 µg/kg.

On to `Oc1c2c(nc3ccccc13)[C@@H](c1ccc3c(c1)CCO3)N(c1ncc(-c3ccccn3)cn1)C2`, for which the Selectivity was greater than 15000 in the series with RFL-6 [1]; 99 with RFL-6 [2]; greater than 2500 in the series on RFL-6 [3]; 67 in the series with RFL-6 [5]; greater than 15000 in the series with RFL-6 [6]; greater than 15000 in the series on RFL-6 [7]. For the same molecule, the ED50 in the series with Canis familiaris was found to be 8.03 µg/kg. In series [4], this molecule came in with a Ki of 0.019 nM.

Consider `COc1ccc(-c2cnc(N3Cc4c(nc5ccccc5c4O)C3c3ccc4c(c3)CCO4)nc2)cc1` (stereo unspecified), for which, in series [4], the affinity corresponds to a Ki of 0.52 nM.

The record behind these values is ChEMBL document CHEMBL1142740, “Pyrroloquinolone PDE5 inhibitors with improved pharmaceutical profiles for clinical studies on erectile dysfunction” (J Med Chem, 2005).
